The structures appear in SMILES notation. Peptide text beside a SMILES is read from it. * marks the point of attachment. Hydrocinnamoyl = O=C(CCc1ccccc1)*; Undecanoyl = CCCCCCCCCCC(=O)*; Lauroyl = CCCCCCCCCCCC(=O)*; Cbz = O=C(OCc1ccccc1)*; NHNH2 = NN*; NHOH = ON*

56 compounds from ChEMBL document CHEMBL1153722, “Design, synthesis, and characterization of peptide-based rab geranylgeranyl transferase inhibitors” (J Med Chem, 2009) can be followed below.

The species named for the test is Rattus norvegicus. Nature of the test: Inhibition of rat recombinant Rab geranylgeranyltransferase at 100 uM in presence of canine Rab7 and rat REP1 NBD-FPP based continuous fluorimetric assay. The method in brief: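 Continuous fluorometric assay in 96/384-well format: 3 μM Rab7, 3 μM REP1, 9 μM NBD-FPP and 400 nM RabGGTase, with or without inhibitor. […] IC50 was calculated from three independent measurements.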
Consider `CCCCCCCCCCCOc1ccc(C(=O)N[C@@H](Cc2c[nH]cn2)C(=O)N[C@@H](Cc2ccc(O)cc2)C(=O)N[C@@H](Cc2ccccc2)C(=O)NC2CCCCC2)cc1`, for which the inhibition (commonly the drop in the measured response relative to a control, in per cent) came out at 56%.

For `CC(C)C[C@H](NC(=O)[C@H](COC(C)(C)C)NC(=O)[C@H](Cc1ccccc1)NC(=O)CCc1ccccc1)C(N)=O`, the inhibition is 96%.

On to `CC(C)(C)Oc1ccc(C[C@H](NC(=O)c2coc(-c3ccccc3)n2)C(=O)NCC(=O)N[C@@H](Cc2ccccc2)C(=O)O)cc1`, for which the inhibition was found to be 82%.

As to `CC[C@H](C)[C@H](NC(=O)c1ccc(-c2ccccc2)cc1)C(=O)N[C@@H](C(=O)N[C@@H](CCC(N)=O)C(=O)OCCc1scnc1C)C(C)C`, the inhibition is 86%.

In the case of `C=CCOC(=O)[C@H](CO)NC(=O)CNC(=O)[C@H](Cc1ccccc1)NC(=O)c1coc(-c2ccccc2)n1`, the inhibition is 109%.

Consider `O=C(CNC(=O)[C@@H]1CCCN1C(=O)c1coc(-c2ccccc2)n1)N[C@@H](Cc1ccccc1)C(=O)Nc1ccc(F)cc1F`, for which the inhibition stood at 89%.

With `O=C(CNC(=O)C1CCCN1C(=O)/C=C/c1ccccc1)NC(Cc1ccccc1)C(=O)NCc1ccc(F)cc1F` (stereo unspecified), the inhibition was found to be 54%.

In the case of `CCCCCCCCCCC(=O)N[C@@H](Cc1c[nH]cn1)C(=O)N[C@@H](Cc1c[nH]cn1)C(=O)N[C@@H](CO)C(=O)Nc1ccccn1`, the inhibition came to 61%.

With `CC(C)C[C@H](NC(=O)c1coc(-c2ccccc2)n1)C(=O)NCC(=O)N[C@@H](Cc1c[nH]cn1)C(=O)Nc1ccc(F)cc1F`, the inhibition was 88%.

`C[C@H](NC(=O)c1coc(-c2ccccc2)n1)C(=O)NCC(=O)N[C@@H](Cc1c[nH]cn1)C(=O)Nc1ccc(F)cc1F`: the inhibition worked out at 76%.

With `C[C@@H](O)[C@H](NC(=O)C(Br)C(Br)c1ccccc1)C(=O)N[C@@H](Cc1ccccc1)C(=O)N[C@@H](CCC(N)=O)C(=O)Nc1cccc(Br)n1` (stereo partly specified), the inhibition came to 113%.

For `CC(C)C[C@H](NC(=O)[C@H](COC(C)(C)C)NC(=O)[C@H](Cc1ccccc1)NC(=O)c1ccc(-c2ccccc2)cc1)C(=O)OCCCl`, the inhibition was found to be 87%.

Turning to `C=CCCCCCCCCCOC(=O)[C@H](CO)NC(=O)CNC(=O)[C@H](CO)NC(=O)/C=C/c1ccc(F)cc1`, the inhibition is 57%.

`O=C(CCc1ccc(F)cc1)N[C@@H](Cc1ccc(O)cc1)C(=O)NCC(=O)N[C@@H](Cc1ccc(O)cc1)C(=O)NCc1ccc(F)cc1F`: the inhibition worked out at 89%.

Turning to `CC(C)(C)Oc1ccc(C[C@H](NC(=O)c2coc(-c3ccccc3)n2)C(=O)NCC(=O)N[C@@H](Cc2cn(C(c3ccccc3)(c3ccccc3)c3ccccc3)cn2)C(=O)O)cc1`, the inhibition came out at 94%.

As for `O=C(CNC(=O)[C@H](Cc1cn(C(c2ccccc2)(c2ccccc2)c2ccccc2)cn1)NC(=O)c1coc(-c2ccccc2)n1)N[C@@H](Cc1c[nH]c2ccccc12)C(=O)O`, the inhibition came to 74%.

In the case of `CCC/C=C/c1cccc(/C=C/C(=O)N[C@H](Cc2cnc[nH]2)C(=O)N[C@@H](Cc2ccc(O)cc2)C(=O)N[C@@H](Cc2ccccc2)C(=O)O)c1`, the inhibition was 59%.

`CC(C)CCNC(=O)[C@H](Cc1ccccc1)NC(=O)[C@H](CC(C)C)NC(=O)[C@@H]1CCCN1C(=O)/C=C/c1ccccc1`: the inhibition was found to be 104%.

`O=C(/C=C/c1ccc(F)cc1)N[C@@H](CO)C(=O)N[C@@H](Cc1ccccc1)C(=O)N[C@@H](CO)C(=O)NC1CCCCC1`: the inhibition came to 86%.

`O=C(/C=C/c1ccc(F)cc1)N[C@@H](CO)C(=O)N[C@@H](Cc1ccccc1)C(=O)N[C@@H](CO)C(=O)OCCCl`: the inhibition is 84%.

As for `CCCCCCCCCCC(=O)N[C@@H](Cc1ccc(O)cc1)C(=O)N[C@@H](Cc1c[nH]cn1)C(=O)N[C@@H](Cc1c[nH]cn1)C(=O)NCCCCN`, the inhibition is 73%.

Take `CCCCCCCCCCCOc1ccc(C(=O)N[C@@H](Cc2c[nH]cn2)C(=O)N[C@@H](Cc2ccc(O)cc2)C(=O)N[C@@H](Cc2ccccc2)C(=O)N(C)OC)cc1`: the inhibition was 65%.

For the compound `O=C(CCNC(=O)[C@H](Cc1c[nH]cn1)NC(=O)OCc1ccccc1)N[C@@H](Cc1ccc(O)cc1)C(=O)NCCCn1ccnc1`, the inhibition worked out at 88%.

Take `C[C@H](NC(=O)CCc1ccccc1)C(=O)N[C@@H](Cc1ccccc1)C(=O)N[C@@H](CCC(N)=O)C(=O)OCCCCO`: the inhibition amounted to 44%.

For the compound `O=C(N[C@@H](Cc1c[nH]cn1)C(=O)N[C@@H](Cc1ccc(O)cc1)C(=O)N[C@@H](Cc1ccccc1)C(=O)O)OCc1ccccc1` (Cbz-His-Tyr-Phe-OH), the inhibition was found to be 39%.

Regarding `CC(C)C[C@H](NC(=O)[C@@H]1CCCN1C(=O)/C=C/c1ccccc1)C(=O)N[C@@H](Cc1ccccc1)C(=O)O`, the inhibition stood at 80%.

`CCCCCc1ccc(/C=C/C(=O)N[C@H](Cc2cnc[nH]2)C(=O)N[C@@H](Cc2ccc(O)cc2)C(=O)N[C@@H](Cc2ccccc2)C(=O)O)cc1`: the inhibition is 17%.

On to `O=C(CCNC(=O)[C@H](Cc1c[nH]cn1)NC(=O)OCc1ccccc1)N[C@@H](Cc1ccc(O)cc1)C(=O)O`, for which the inhibition came out at 90%.

Turning to `CC(C)CCNC(=O)[C@H](CO)NC(=O)CNC(=O)[C@H](CO)NC(=O)/C=C/c1ccc(F)cc1`, the inhibition stood at 85%.

For the compound `CC(C)C[C@H](NC(=O)[C@H](CO)NC(=O)[C@H](Cc1ccccc1)NC(=O)c1ccc(-c2ccccc2)cc1)C(N)=O`, the inhibition stood at 110%.

As to `Nc1ccccc1NC(=O)[C@H](Cc1ccc(O)cc1)NC(=O)CCNC(=O)[C@H](Cc1c[nH]cn1)NC(=O)OCc1ccccc1`, the inhibition came to 80%.

Consider `CCCCCCCCCCC(=O)N[C@@H](Cc1ccc(O)cc1)C(=O)N[C@@H](Cc1c[nH]cn1)C(=O)N[C@@H](Cc1ccc(O)cc1)C(N)=O` (Undecanoyl-Tyr-His-Tyr-NH2), for which the inhibition came to 83%.

As to `C=CCOC(=O)[C@H](Cc1c[nH]cn1)NC(=O)[C@H](Cc1ccccc1)NC(=O)CNC(=O)C1COC(c2ccccc2)=N1` (stereo partly specified), the inhibition was 106%.

On to `CCCCCCCCCCCC(=O)N[C@@H](Cc1c[nH]cn1)C(=O)N[C@@H](Cc1ccccc1)C(=O)N[C@@H](Cc1ccc(O)cc1)C(=O)NO` (Lauroyl-His-Phe-Tyr-{NHOH}), for which the inhibition came to 89%.

Turning to `O=C(N[C@@H](CO)C(=O)N[C@@H](Cc1ccccc1)C(=O)N[C@@H](CO)C(=O)O)C(Br)C(Br)c1ccc(F)cc1` (stereo partly specified), the inhibition was 92%.

`CCCCCCCCCC(=O)N[C@@H](Cc1c[nH]cn1)C(=O)N[C@@H](Cc1cnc[nH]1)C(=O)N[C@@H](Cc1ccc(O)cc1)C(=O)OCCN`: the inhibition was 29%.

With `CCCCCCCCCCC(=O)N[C@@H](Cc1ccc(O)cc1)C(=O)N[C@@H](Cc1cnc[nH]1)C(=O)N[C@@H](Cc1ccc(O)cc1)C(=O)O` (Undecanoyl-Tyr-His-Tyr-OH), the inhibition was 90%.

Consider `CC[C@H](C)[C@H](NC(=O)c1ccc(-c2ccccc2)cc1)C(=O)N[C@@H](C(=O)N[C@@H](CCC(N)=O)C(=O)O)C(C)C`, for which the inhibition came out at 77%.

For `CCCCCCCCCCC(=O)N[C@@H](Cc1ccc(O)cc1)C(=O)N[C@@H](Cc1c[nH]cn1)C(=O)N[C@@H](Cc1ccc(O)cc1)C(=O)NOC(C)(C)C`, the inhibition was 79%.

In the case of `CCCCCCCCCCCOc1ccc(C(=O)N[C@@H](Cc2ccc(O)cc2)C(=O)N[C@@H](Cc2ccc(O)cc2)C(=O)N[C@@H](Cc2ccc(O)cc2)C(=O)NC2CCCCC2)cc1`, the inhibition was 91%.

For the compound `NNC(=O)[C@H](CCC(N)=O)NC(=O)[C@H](Cc1ccccc1)NC(=O)[C@H](CO)NC(=O)CCc1ccccc1` (Hydrocinnamoyl-Ser-Phe-Gln-NHNH2), the inhibition came to 104%.

Consider `O=C(CNC(=O)[C@@H]1CCCN1C(=O)/C=C/c1ccccc1)N[C@@H](Cc1ccccc1)C(=O)NC1CCCCC1`, for which the inhibition is 61%.

As for `CCCCCCCCCCC(=O)N[C@@H](Cc1c[nH]cn1)C(=O)N[C@@H](Cc1ccccc1)C(=O)N[C@@H](Cc1ccc(O)cc1)C(=O)NCC(O)CO` (stereo partly specified), the inhibition is 53%.

For `COC(=O)[C@H](CO)NC(=O)[C@H](Cc1c[nH]cn1)NC(=O)[C@H](CCCCN)NC(=O)CCc1ccccc1` (Hydrocinnamoyl-Lys-His-Ser-OMe), the inhibition is 86%.

`CCCCCCCCCCCOc1ccc(C(=O)N[C@@H](Cc2c[nH]cn2)C(=O)N[C@@H](Cc2ccc(O)cc2)C(=O)N[C@@H](Cc2ccccc2)C(=O)NCCCCN)cc1`: the inhibition was 127%.

With `NC(=O)CC[C@H](NC(=O)[C@H](Cc1ccccc1)NC(=O)CNC(=O)CCc1ccccc1)C(=O)NC1CCCCC1`, the inhibition came out at 50%.

Turning to `CCCCCCCCCCCOc1ccc(C(=O)N[C@@H](Cc2ccc(O)cc2)C(=O)N[C@@H](Cc2ccc(O)cc2)C(=O)N[C@@H](Cc2ccc(O)cc2)C(=O)OCCN)cc1`, the inhibition was 40%.

Take `CCCCCCCCCCCC(=O)N[C@@H](Cc1c[nH]cn1)C(=O)N[C@@H](Cc1c[nH]cn1)C(=O)N[C@@H](CO)C(=O)Nc1ccccc1N`: the inhibition was 88%.

Take `CC(C)C[C@H](NC(=O)[C@H](CO)NC(=O)[C@H](Cc1ccccc1)NC(=O)/C=C/c1ccc(F)cc1)C(N)=O`: the inhibition stood at 98%.

On to `O=C(CNC(=O)[C@H](Cc1ccc(O)cc1)NC(=O)c1ccc(F)cc1)N[C@@H](Cc1ccc(O)cc1)C(=O)OCCCl`, for which the inhibition was 55%.

As to `O=C(/C=C/c1ccc(F)cc1)N[C@@H](CO)C(=O)N[C@@H](Cc1ccccc1)C(=O)N[C@@H](CO)C(=O)NCc1ccccc1`, the inhibition is 100%.

With `CCCCCCCCCCCOc1ccc(C(=O)N[C@@H](Cc2c[nH]cn2)C(=O)N[C@@H](Cc2ccc(O)cc2)C(=O)N[C@@H](Cc2ccccc2)C(=O)N(C)CCc2ccccn2)cc1`, the inhibition amounted to 101%.

Take `CCCCCc1ccccc1CCC(=O)N[C@H](Cc1cnc[nH]1)C(=O)N[C@@H](Cc1ccc(O)cc1)C(=O)N[C@@H](Cc1ccccc1)C(=O)O`: the inhibition is 37%.

`CC(C)C[C@H](NC(=O)/C=C/c1ccccc1)C(=O)N[C@@H](Cc1ccccc1)C(=O)N[C@@H](Cc1ccccc1)C(=O)NC1CCCCC1`: the inhibition was -4%.

On to `CON(C)C(=O)[C@H](Cc1ccc(O)cc1)NC(=O)CNC(=O)[C@H](Cc1ccc(O)cc1)NC(=O)CCc1ccc(F)cc1`, for which the inhibition was 80%.

Consider `C[C@@H](O)[C@H](NC(=O)/C=C/c1ccccc1)C(=O)N[C@@H](Cc1ccccc1)C(=O)N[C@@H](CCC(N)=O)C(=O)O`, for which the inhibition turned out to be 83%.
